Results from ChEMBL document CHEMBL1255400, “Fasting increases tobramycin oral absorption in mice” (Antimicrob Agents Chemother, 2010).

How the values were obtained:
Format in all cases: ADME, organism-based
[1] = Tmax in normally fed BALB/c mouse at 50 mg/kg, po; design: dose 50 mg/kg, route oral; details: in vivo
How it was run: (§1)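 Male BALB/c mice, 6-8 weeks (25-30 g), fed or food-deprived 15 h with water available; tobramycin in physiologic solution given by gavage (50 mg/kg), or 10 mg/kg iv (tail vein) or im (hind leg) in fed mice. Groups of 3 per time point; submandibular blood at 0-180 min; plasma tobramycin by homogeneous enzyme immunoassay; noncompartmental PK analysis.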

[2] = AUC (0 to infinity) in normally fed BALB/c mouse at 10 mg/kg, iv; design: time infinity, dose 10 mg/kg, route intravenous; details: plasma; how it was run: as §1
[3] = Oral bioavailability in normally fed BALB/c mouse at 10 mg/kg, im; details: in vivo, intramuscular; how it was run: as §1
[4] = AUC (0 to infinity) in 15 hrs fasted BALB/c mouse at 50 mg/kg, po; design: time infinity, dose 50 mg/kg, route oral; details: plasma; how it was run: as §1
[5] = AUClast in normally fed BALB/c mouse at 50 mg/kg, po; design: time 0 - last, dose 50 mg/kg, route oral; details: plasma; how it was run: as §1
[6] = Tmax in normally fed BALB/c mouse at 10 mg/kg, iv; design: dose 10 mg/kg, route intravenous; details: in vivo; how it was run: as §1
[7] = Oral bioavailability in 15 hrs fasted BALB/c mouse at 50 mg/kg, po; details: in vivo; how it was run: as §1
[8] = Half life in normally fed BALB/c mouse at 10 mg/kg, im; design: dose 10 mg/kg, route intramuscular; details: in vivo; how it was run: as §1
[9] = Half life in normally fed BALB/c mouse at 10 mg/kg, iv; design: dose 10 mg/kg, route intravenous; details: in vivo; how it was run: as §1
[10] = AUClast in normally fed BALB/c mouse at 10 mg/kg, iv; design: time 0 - last, dose 10 mg/kg, route intravenous; details: plasma; how it was run: as §1
[11] = AUClast in 15 hrs fasted BALB/c mouse at 50 mg/kg, po; design: time 0 - last, dose 50 mg/kg, route oral; details: plasma; how it was run: as §1
[12] = Cmax in 15 hrs fasted BALB/c mouse at 50 mg/kg, po; design: dose 50 mg/kg, route oral; details: in vivo; how it was run: as §1
[13] = Tmax in 15 hrs fasted BALB/c mouse at 50 mg/kg, po; design: dose 50 mg/kg, route oral; details: in vivo; how it was run: as §1
[14] = Oral bioavailability in normally fed BALB/c mouse at 50 mg/kg, po; details: in vivo; how it was run: as §1
Mus musculus = test: Oral bioavailability in normally fed BALB/c mouse at 10 mg/kg, iv; details: in vivo; how it was run: as §1
[15] = Half life in 15 hrs fasted BALB/c mouse at 50 mg/kg, po; design: dose 50 mg/kg, route oral; details: in vivo; how it was run: as §1
[16] = AUC (0 to infinity) in normally fed BALB/c mouse at 50 mg/kg, po; design: time infinity, dose 50 mg/kg, route oral; details: plasma; how it was run: as §1
[17] = Cmax in normally fed BALB/c mouse at 50 mg/kg, po; design: dose 50 mg/kg, route oral; details: in vivo; how it was run: as §1
[18] = Cmax in normally fed BALB/c mouse at 10 mg/kg, iv; design: dose 10 mg/kg, route intravenous; details: in vivo; how it was run: as §1
[19] = AUClast in normally fed BALB/c mouse at 10 mg/kg, im; design: time 0 - last, dose 10 mg/kg, route intramuscular; details: plasma; how it was run: as §1
[20] = AUC (0 to infinity) in normally fed BALB/c mouse at 10 mg/kg, im; design: time infinity, dose 10 mg/kg, route intramuscular; details: plasma; how it was run: as §1
[21] = Half life in normally fed BALB/c mouse at 50 mg/kg, po; design: dose 50 mg/kg, route oral; details: in vivo; how it was run: as §1
[22] = Cmax in normally fed BALB/c mouse at 10 mg/kg, im; design: dose 10 mg/kg, route intramuscular; details: in vivo; how it was run: as §1
[23] = Tmax in normally fed BALB/c mouse at 10 mg/kg, im; design: dose 10 mg/kg, route intramuscular; details: in vivo; how it was run: as §1

Tmax [1]: 15 min
AUC(0-inf) [2]: 11500 ng·h/mL
bioavailability [3]: 96.5%
AUC(0-inf) [4]: 7300 ng·h/mL
AUC(0-t) [5]: 274 ng·h/mL
Tmax [6]: 5 min
bioavailability [7]: 12.4%
half-life [8]: 17.7 min
half-life [9]: 20.3 min
AUC(0-t) [10]: 11400 ng·h/mL
AUC(0-t) [11]: 7060 ng·h/mL
Cmax [12]: 7800 ng/mL
Tmax [13]: 15 min
bioavailability [14]: 0.48%
F (Mus musculus): 100%
half-life [15]: 22 min
AUC(0-inf) [16]: 316 ng·h/mL
Cmax [17]: 330 ng/mL
Cmax [18]: 35300 ng/mL
AUC(0-t) [19]: 11000 ng·h/mL
AUC(0-inf) [20]: 11100 ng·h/mL
half-life [21]: 41.6 min
Cmax [22]: 16500 ng/mL
Tmax [23]: 15 min
SMILES: NC[C@H]1O[C@H](O[C@H]2[C@H](O)[C@@H](O[C@H]3O[C@H](CO)[C@@H](O)[C@H](N)[C@H]3O)[C@H](N)C[C@@H]2N)[C@H](N)C[C@@H]1O [TOBRAMYCIN]
